The values that follow come from ChEMBL document CHEMBL4706538, “Novel pleuromutilin derivatives with substituted 6-methylpyrimidine: Design, synthesis and antibacterial evaluation” (2020).

In brackets after ≈: the same amount, converted by molar mass.

Common to all, as to type: functional
What all share (conditions): time 18-24 hrs

The subject of test [1] is Staphylococcus aureus. Briefly: Antibacterial activity against Staphylococcus aureus BNCC 337371 measured after 18 to 24 hrs by microtiter dilution method. The method in brief: (§1)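 Compounds were taken up in 25% DMSO at 64 μg/mL and serially diluted two-fold in water (11 dilutions). Log-phase bacteria grown in MHB were diluted to 10^5-10^6 CFU/mL and mixed 1:1 with the dilutions. Plates were incubated at 37 °C for 18-24 h. MIC was the lowest concentration giving no growth by OD492, averaged over three independent experiments.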

Test [2] deals with Streptococcus dysgalactiae. Briefly: Antibacterial activity against Streptococcus dysgalactiae measured after 18 to 24 hrs by microtiter dilution method. In a few lines:
as §1

Another test has as its system Escherichia coli. Briefly: Antibacterial activity against Escherichia coli CICC 10389 measured after 18 to 24 hrs by microtiter dilution method. In a few lines: as §1
The next test relates to Pasteurella multocida. Put plainly: Antibacterial activity against Pasteurella multocida CVCC 1659 measured after 18 to 24 hrs by microtiter dilution method. The method in brief: as §1
In test [3] the test system is Staphylococcus aureus. Put plainly: Antibacterial activity against Staphylococcus aureus ATCC 25923 measured after 18 to 24 hrs by microtiter dilution method. The method in brief:
as §1

The subject of a further test is Streptococcus agalactiae. Briefly: Antibacterial activity against Streptococcus agalactiae measured after 18 to 24 hrs by microtiter dilution method. The method in brief:
as §1

The subject of a further test is Enterococcus faecalis. Put plainly: Antibacterial activity against Enterococcus faecalis measured after 18 to 24 hrs by microtiter dilution method. The method in brief:
as §1

Test [4] concerns Staphylococcus epidermidis. Put plainly: Antibacterial activity against Staphylococcus epidermidis ATCC 51625 measured after 18 to 24 hrs by microtiter dilution method. The method in brief: as §1

As a reminder, the MIC is the smallest concentration in the dilution series that meets the test's criterion for growth inhibition. A high value points to weaker potency. In the case of `C=C[C@]1(C)C[C@@H](OC(=O)CSc2nc(C)cc(N3CCN(CCO)CC3)n2)[C@@]2(C)[C@H](C)CC[C@]3(CCC(=O)[C@H]32)[C@@H](C)[C@@H]1O`, the MIC with Staphylococcus aureus [1] was 0.41 µM (≈ 0.252 µg/mL); in test [2], 0.1 µM (≈ 0.0615 µg/mL); against Escherichia coli it was greater than 52.1 µM; with Pasteurella multocida it was 26 µM (≈ 16 µg/mL); in the test with Staphylococcus aureus [3], 0.1 µM (≈ 0.0615 µg/mL); with Streptococcus agalactiae, 0.1 µM (≈ 0.0615 µg/mL). Also, the MIC is 26 µM (≈ 16 µg/mL) against Enterococcus faecalis and 0.2 µM (≈ 0.123 µg/mL) in test [4].
On to `C=C[C@]1(C)C[C@@H](OC(=O)CSc2nc(C)cc(N3CCNCC3)n2)[C@@]2(C)[C@H](C)CC[C@]3(CCC(=O)[C@H]32)[C@@H](C)[C@@H]1O`, for which the MIC against Staphylococcus aureus [1] is 0.11 µM (≈ 0.0628 µg/mL); in test [2], 0.05 µM (≈ 0.0285 µg/mL); with Escherichia coli, greater than 56.1 µM; in the test on Pasteurella multocida, 28.1 µM (≈ 16 µg/mL); against Staphylococcus aureus [3], 0.11 µM (≈ 0.0628 µg/mL); in the test with Streptococcus agalactiae, 0.11 µM (≈ 0.0628 µg/mL). Further, the MIC was 14 µM (≈ 8.01 µg/mL) in the test with Enterococcus faecalis and 0.22 µM (≈ 0.126 µg/mL) in test [4].
Take `C=C[C@]1(C)C[C@@H](OC(=O)CSc2nc(C)cc(OCCCC)n2)[C@@]2(C)[C@H](C)CC[C@]3(CCC(=O)[C@H]32)[C@@H](C)[C@@H]1O`: the MIC against Staphylococcus aureus [1] was 3.58 µM (≈ 2 µg/mL); in test [2], 0.45 µM (≈ 0.251 µg/mL); with Escherichia coli it was greater than 57.3 µM; in the test on Pasteurella multocida, greater than 57.3 µM; in the test with Staphylococcus aureus [3], 1.79 µM (≈ 1 µg/mL); against Streptococcus agalactiae, 0.9 µM (≈ 0.503 µg/mL). For the same compound, the MIC in the test with Enterococcus faecalis is 57.3 µM (≈ 32 µg/mL); in test [4], 1.79 µM (≈ 1 µg/mL).
Turning to `C=C[C@]1(C)C[C@@H](OC(=O)CS[C@@H]2C[C@H]3CC[C@@H](C2)N3C)[C@@]2(C)[C@H](C)CC[C@]3(CCC(=O)[C@H]32)[C@@H](C)[C@@H]1O`, the MIC was 0.12 µM (≈ 0.0621 µg/mL) in the test with Staphylococcus aureus [1]; 0.06 µM (≈ 0.0311 µg/mL) in test [2]; 30.9 µM (≈ 16 µg/mL) in the test on Escherichia coli; 0.97 µM (≈ 0.502 µg/mL) against Pasteurella multocida; 0.24 µM (≈ 0.124 µg/mL) in the test on Staphylococcus aureus [3]; 0.06 µM (≈ 0.0311 µg/mL) in the test on Streptococcus agalactiae. Moreover, the minimum inhibitory concentration (MIC) against Enterococcus faecalis worked out at 15.4 µM (≈ 8 µg/mL); in test [4], 0.12 µM (≈ 0.0621 µg/mL).
`C=C[C@]1(C)C[C@@H](OC(=O)CSc2nc(C)cc(N3CC[C@@H](O)C3)n2)[C@@]2(C)[C@H](C)CC[C@]3(CCC(=O)[C@H]32)[C@@H](C)[C@@H]1O`: the MIC against Staphylococcus aureus [1] is 0.22 µM (≈ 0.126 µg/mL); in test [2], 0.22 µM (≈ 0.126 µg/mL); against Escherichia coli, greater than 56 µM; in the test on Pasteurella multocida, 14 µM (≈ 8 µg/mL); in the test on Staphylococcus aureus [3], 0.11 µM (≈ 0.0629 µg/mL); in the test with Streptococcus agalactiae, 0.11 µM (≈ 0.0629 µg/mL). In addition, the minimal inhibitory concentration (MIC) in the test with Enterococcus faecalis amounted to 28 µM (≈ 16 µg/mL); in test [4], 0.11 µM (≈ 0.0629 µg/mL).
On to `C=C[C@]1(C)C[C@@H](OC(=O)CSc2nc(C)cc(OCCN)n2)[C@@]2(C)[C@H](C)CC[C@]3(CCC(=O)[C@H]32)[C@@H](C)[C@@H]1O`, for which the MIC against Staphylococcus aureus [1] was 0.92 µM (≈ 0.502 µg/mL); in test [2] it was 0.23 µM (≈ 0.126 µg/mL); in the test with Escherichia coli it was greater than 58.7 µM; in the test with Pasteurella multocida it was greater than 58.7 µM; against Staphylococcus aureus [3], 0.92 µM (≈ 0.502 µg/mL); against Streptococcus agalactiae, 0.46 µM (≈ 0.251 µg/mL). Besides, the MIC against Enterococcus faecalis came to 58.7 µM (≈ 32 µg/mL); in test [4], 0.92 µM (≈ 0.502 µg/mL).
Regarding `C=C[C@]1(C)C[C@@H](OC(=O)CSc2nc(C)cc(N3CCC[C@@H](O)C3)n2)[C@@]2(C)[C@H](C)CC[C@]3(CCC(=O)[C@H]32)[C@@H](C)[C@@H]1O`, the MIC in the test with Staphylococcus aureus [1] is 0.21 µM (≈ 0.123 µg/mL); in test [2] it was 0.11 µM (≈ 0.0644 µg/mL); against Escherichia coli, greater than 54.7 µM; in the test on Pasteurella multocida, 27.3 µM (≈ 16 µg/mL); in the test on Staphylococcus aureus [3] it was 0.21 µM (≈ 0.123 µg/mL); against Streptococcus agalactiae, 0.05 µM (≈ 0.0293 µg/mL). Besides, the MIC with Enterococcus faecalis is 27.3 µM (≈ 16 µg/mL); in test [4], 0.21 µM (≈ 0.123 µg/mL).
On to `C=C[C@]1(C)C[C@@H](OC(=O)CSc2nc(C)cc(OC)n2)[C@@]2(C)[C@H](C)CC[C@]3(CCC(=O)[C@H]32)[C@@H](C)[C@@H]1O`, for which the MIC was 0.24 µM (≈ 0.124 µg/mL) in the test on Staphylococcus aureus [1]; 0.12 µM (≈ 0.062 µg/mL) in test [2]; greater than 62 µM against Escherichia coli; 62 µM (≈ 32 µg/mL) against Pasteurella multocida; 0.24 µM (≈ 0.124 µg/mL) in the test with Staphylococcus aureus [3]; 0.24 µM (≈ 0.124 µg/mL) in the test on Streptococcus agalactiae. Besides, the results for the MIC (against Enterococcus faecalis; in test [4]) were 31 µM (≈ 16 µg/mL) and 0.24 µM (≈ 0.124 µg/mL), respectively.
Take `C=C[C@]1(C)C[C@@H](OC(=O)CSc2nc(C)cc(N3CCC(CO)CC3)n2)[C@@]2(C)[C@H](C)CC[C@]3(CCC(=O)[C@H]32)[C@@H](C)[C@@H]1O`: the MIC with Staphylococcus aureus [1] was 0.84 µM (≈ 0.504 µg/mL); in test [2] it was 0.42 µM (≈ 0.252 µg/mL); against Escherichia coli it was greater than 53.5 µM; in the test on Pasteurella multocida it was 53.5 µM (≈ 32.1 µg/mL); against Staphylococcus aureus [3], 0.21 µM (≈ 0.126 µg/mL); with Streptococcus agalactiae, 0.84 µM (≈ 0.504 µg/mL). In addition, the MIC in the test with Enterococcus faecalis worked out at 53.5 µM (≈ 32.1 µg/mL); in test [4], 0.42 µM (≈ 0.252 µg/mL).
Consider `C=C[C@]1(C)C[C@@H](OC(=O)CSc2nc(C)cc(N3CCC(O)CC3)n2)[C@@]2(C)[C@H](C)CC[C@]3(CCC(=O)[C@H]32)[C@@H](C)[C@@H]1O`, for which the MIC is 0.21 µM (≈ 0.123 µg/mL) in the test on Staphylococcus aureus [1]; 0.11 µM (≈ 0.0644 µg/mL) in test [2]; greater than 54.7 µM in the test on Escherichia coli; 27.3 µM (≈ 16 µg/mL) against Pasteurella multocida; 0.21 µM (≈ 0.123 µg/mL) against Staphylococcus aureus [3]; 0.11 µM (≈ 0.0644 µg/mL) in the test with Streptococcus agalactiae. Moreover, the MIC in the test on Enterococcus faecalis turned out to be 13.7 µM (≈ 8.01 µg/mL); in test [4], 0.21 µM (≈ 0.123 µg/mL).
As to `C=C[C@]1(C)C[C@@H](OC(=O)CSc2nc(C)cc(N(CC)CC)n2)[C@@]2(C)[C@H](C)CC[C@]3(CCC(=O)[C@H]32)[C@@H](C)[C@@H]1O`, the MIC against Staphylococcus aureus [1] is 0.45 µM (≈ 0.251 µg/mL); in test [2] it was 0.22 µM (≈ 0.123 µg/mL); against Escherichia coli, greater than 57.4 µM; with Pasteurella multocida it was 57.4 µM (≈ 32 µg/mL); against Staphylococcus aureus [3], 0.22 µM (≈ 0.123 µg/mL); with Streptococcus agalactiae, 0.11 µM (≈ 0.0614 µg/mL). Besides, the figures for the minimal inhibitory concentration (MIC) (in the test on Enterococcus faecalis; in test [4]) were 28.7 µM (≈ 16 µg/mL) and 0.45 µM (≈ 0.251 µg/mL), respectively.
Turning to `C=C[C@]1(C)C[C@@H](OC(=O)CSc2nc(C)cc(O)n2)[C@@]2(C)[C@H](C)CC[C@]3(CCC(=O)[C@H]32)[C@@H](C)[C@@H]1O`, the MIC against Staphylococcus aureus [1] is 0.25 µM (≈ 0.126 µg/mL); in test [2] it was 0.12 µM (≈ 0.0603 µg/mL); in the test on Escherichia coli, greater than 63.8 µM; against Pasteurella multocida, 7.95 µM (≈ 4 µg/mL); in the test on Staphylococcus aureus [3] it was 0.25 µM (≈ 0.126 µg/mL); against Streptococcus agalactiae it was 0.12 µM (≈ 0.0603 µg/mL). Besides, the figures for the minimum inhibitory concentration (MIC) (in the test on Enterococcus faecalis; in test [4]) were 16 µM (≈ 8.02 µg/mL) and 0.25 µM (≈ 0.126 µg/mL), respectively.
With `C=C[C@]1(C)C[C@@H](OC(=O)CSc2nc(C)cc(OCC)n2)[C@@]2(C)[C@H](C)CC[C@]3(CCC(=O)[C@H]32)[C@@H](C)[C@@H]1O`, the MIC in the test with Staphylococcus aureus [1] was 0.12 µM (≈ 0.0637 µg/mL); in test [2] it was 0.12 µM (≈ 0.0637 µg/mL); against Escherichia coli, greater than 60.4 µM; with Pasteurella multocida it was greater than 60.4 µM; against Staphylococcus aureus [3], 0.12 µM (≈ 0.0637 µg/mL); against Streptococcus agalactiae, 0.24 µM (≈ 0.127 µg/mL). Further, the results for the MIC (against Enterococcus faecalis; in test [4]) were 15.1 µM (≈ 8.01 µg/mL) and 0.24 µM (≈ 0.127 µg/mL), respectively.
On to `C=C[C@]1(C)C[C@@H](OC(=O)CSc2nc(C)cc(N(C)C)n2)[C@@]2(C)[C@H](C)CC[C@]3(CCC(=O)[C@H]32)[C@@H](C)[C@@H]1O`, for which the MIC in the test on Staphylococcus aureus [1] was 0.24 µM (≈ 0.127 µg/mL); in test [2], 0.12 µM (≈ 0.0636 µg/mL); in the test with Escherichia coli, greater than 60.5 µM; in the test on Pasteurella multocida, 30.2 µM (≈ 16 µg/mL); against Staphylococcus aureus [3], 0.12 µM (≈ 0.0636 µg/mL); in the test on Streptococcus agalactiae it was 0.12 µM (≈ 0.0636 µg/mL). In addition, the values for the MIC (in the test with Enterococcus faecalis; in test [4]) were 15.1 µM (≈ 8 µg/mL) and 0.24 µM (≈ 0.127 µg/mL), respectively.
Turning to `C=C[C@]1(C)C[C@@H](OC(=O)CSc2nc(C)cc(OC(C)C)n2)[C@@]2(C)[C@H](C)CC[C@]3(CCC(=O)[C@H]32)[C@@H](C)[C@@H]1O`, the MIC with Staphylococcus aureus [1] is 0.23 µM (≈ 0.125 µg/mL); in test [2], 0.92 µM (≈ 0.501 µg/mL); against Escherichia coli it was greater than 58.8 µM; in the test on Pasteurella multocida, greater than 58.8 µM; in the test on Staphylococcus aureus [3], 0.46 µM (≈ 0.251 µg/mL); in the test on Streptococcus agalactiae it was 0.23 µM (≈ 0.125 µg/mL). Further, the results for the MIC (in the test with Enterococcus faecalis; in test [4]) were 58.8 µM (≈ 32 µg/mL) and 0.46 µM (≈ 0.251 µg/mL), respectively.
